Assay results reported in ChEMBL document CHEMBL4014343 (J Med Chem, 2017).
Activity calls are given as the source filed them. The rule behind the calls is not given here.

Columns and labels:
[1] = molecular target: Serine/threonine-protein kinase Chk2 (Homo sapiens) (UniProt O96017); assay: Inhibition of CHK2 (unknown origin) at 1 uM
Outline: (§1)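 Single-point profiling at 1 μM in a 22-kinase panel, performed externally by ProQinase; activity read as residual percent of control.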

[2] = molecular target: T1, Insulin-like growth factor 1 receptor (Homo sapiens, UniProt P08069); assay: Inhibition of IGF1R phosphorylation at Tyr1161 residue in human MCF7 cells at 0.5 uM after 1 hr by immunoblot analysis; assay type: cell-based
T1 sequence (P08069 31-736 limits assumed): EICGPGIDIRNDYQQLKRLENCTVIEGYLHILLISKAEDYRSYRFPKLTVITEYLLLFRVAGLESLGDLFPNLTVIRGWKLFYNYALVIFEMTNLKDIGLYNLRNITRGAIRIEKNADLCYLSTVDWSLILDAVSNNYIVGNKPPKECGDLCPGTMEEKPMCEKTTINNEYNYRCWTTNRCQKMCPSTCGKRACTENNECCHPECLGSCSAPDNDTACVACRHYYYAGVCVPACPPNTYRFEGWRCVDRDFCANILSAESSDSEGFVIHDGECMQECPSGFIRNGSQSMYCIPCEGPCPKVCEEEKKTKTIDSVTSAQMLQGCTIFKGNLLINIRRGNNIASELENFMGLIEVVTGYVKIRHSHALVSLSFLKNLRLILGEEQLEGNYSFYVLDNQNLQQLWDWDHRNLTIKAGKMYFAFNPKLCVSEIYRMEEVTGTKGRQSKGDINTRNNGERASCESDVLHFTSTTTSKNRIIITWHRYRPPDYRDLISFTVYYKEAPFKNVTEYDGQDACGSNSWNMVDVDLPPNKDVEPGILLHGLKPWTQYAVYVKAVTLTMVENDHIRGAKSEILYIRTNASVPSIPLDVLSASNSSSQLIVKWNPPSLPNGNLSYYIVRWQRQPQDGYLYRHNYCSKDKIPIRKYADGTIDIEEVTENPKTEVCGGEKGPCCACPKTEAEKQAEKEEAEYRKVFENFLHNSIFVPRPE
T1 sequence (P08069 741-1367 limits assumed): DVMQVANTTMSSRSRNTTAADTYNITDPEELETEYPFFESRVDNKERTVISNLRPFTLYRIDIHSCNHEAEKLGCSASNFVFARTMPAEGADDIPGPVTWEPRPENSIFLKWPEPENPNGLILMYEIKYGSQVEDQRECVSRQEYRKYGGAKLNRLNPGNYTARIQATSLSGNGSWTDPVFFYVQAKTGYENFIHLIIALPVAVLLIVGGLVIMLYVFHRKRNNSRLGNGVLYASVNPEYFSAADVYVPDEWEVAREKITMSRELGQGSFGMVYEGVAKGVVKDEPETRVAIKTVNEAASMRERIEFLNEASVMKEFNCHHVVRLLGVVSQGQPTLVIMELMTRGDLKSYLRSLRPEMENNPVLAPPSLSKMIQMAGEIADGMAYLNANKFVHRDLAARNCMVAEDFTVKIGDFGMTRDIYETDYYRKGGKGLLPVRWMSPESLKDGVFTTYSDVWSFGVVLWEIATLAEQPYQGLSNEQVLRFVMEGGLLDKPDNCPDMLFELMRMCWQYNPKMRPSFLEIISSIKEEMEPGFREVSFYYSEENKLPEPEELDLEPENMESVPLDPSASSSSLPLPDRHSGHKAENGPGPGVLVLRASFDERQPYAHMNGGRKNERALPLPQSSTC
Outline: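 MCF7 (DMEM/10% FBS, 24 h) treated with increasing concentrations for 1 h; 40 μg lysate on 10% SDS-PAGE, probed with p-IGF-1R (Y1161) antibody 1:1000 overnight at 4 °C; β-actin loading control, PI3K inhibitor positive control.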

OVCAR-4 = assay: Growth inhibition of human OVCAR4 cells incubated for 48 hrs by sulforhodamine B assay; assay type: functional, cell-based
U-251 = assay: Growth inhibition of human U251 cells incubated for 48 hrs by sulforhodamine B assay; assay type: functional, cell-based
Outline: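 NCI-60 panel growth inhibition, run by the U.S. National Cancer Institute; GI50 values are means of two test series.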

A498 = assay: Growth inhibition of human A498 cells incubated for 48 hrs by sulforhodamine B assay; assay type: functional, cell-based
MOLT-4 = assay: Growth inhibition of human MOLT4 cells incubated for 48 hrs by sulforhodamine B assay; assay type: functional, cell-based
[3] = molecular target: Aurora kinase B (Homo sapiens) (UniProt Q96GD4); assay: Inhibition of human N-terminal GST/His6-tagged Aurora B (A2 to A344 residues) expressed in sf9 cells at 1 uM using tetra(LRRLSLG) as substrate by filter binding assay; outline: as §1
Aurora kinase B (Homo sapiens), sequence (Q96GD4 whole entry, the tested form may be a part): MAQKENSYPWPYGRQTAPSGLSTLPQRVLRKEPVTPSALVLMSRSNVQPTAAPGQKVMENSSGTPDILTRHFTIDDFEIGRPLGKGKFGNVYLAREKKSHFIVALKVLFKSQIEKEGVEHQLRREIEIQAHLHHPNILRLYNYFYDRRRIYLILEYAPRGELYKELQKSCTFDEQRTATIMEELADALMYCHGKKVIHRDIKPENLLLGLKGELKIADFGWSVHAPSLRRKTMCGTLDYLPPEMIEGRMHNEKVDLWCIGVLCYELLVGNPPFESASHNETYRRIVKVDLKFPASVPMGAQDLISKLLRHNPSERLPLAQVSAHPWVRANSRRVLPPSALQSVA

SK-MEL-28 = assay: Growth inhibition of human SK-MEL-28 cells incubated for 48 hrs by sulforhodamine B assay; assay type: functional, cell-based
RPMI-8226 = assay: Growth inhibition of human RPMI8226 cells incubated for 48 hrs by sulforhodamine B assay; assay type: functional, cell-based
[4] = molecular target: T1, Insulin-like growth factor 1 receptor; assay: Inhibition of recombinant human N-terminal GST/His6-tagged IGF1R (M954 to C1367 residues) expressed in sf9 cells assessed as residual activity at 1 uM using Poly(Glu,Tyr)4:1 as substrate by filter binding assay relative to control; outline: as §1
[5] = molecular target: T1, Insulin-like growth factor 1 receptor; assay: Inhibition of IGF1R in human PANC1 cells assessed as reduction in Akt phosphorylation at Ser473 residue after 24 hrs by immunoblot analysis; assay type: cell-based
Outline: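 Cells in their medium with 10% FBS exposed to rising concentrations for 24 h; whole-cell lysates immunoblotted for p-Akt (S473) and total Akt; PI3K inhibitor at 10 μM as positive control.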

Serine/threonine-protein kinase Chk2 (Homo sapiens), sequence (O96017 whole entry): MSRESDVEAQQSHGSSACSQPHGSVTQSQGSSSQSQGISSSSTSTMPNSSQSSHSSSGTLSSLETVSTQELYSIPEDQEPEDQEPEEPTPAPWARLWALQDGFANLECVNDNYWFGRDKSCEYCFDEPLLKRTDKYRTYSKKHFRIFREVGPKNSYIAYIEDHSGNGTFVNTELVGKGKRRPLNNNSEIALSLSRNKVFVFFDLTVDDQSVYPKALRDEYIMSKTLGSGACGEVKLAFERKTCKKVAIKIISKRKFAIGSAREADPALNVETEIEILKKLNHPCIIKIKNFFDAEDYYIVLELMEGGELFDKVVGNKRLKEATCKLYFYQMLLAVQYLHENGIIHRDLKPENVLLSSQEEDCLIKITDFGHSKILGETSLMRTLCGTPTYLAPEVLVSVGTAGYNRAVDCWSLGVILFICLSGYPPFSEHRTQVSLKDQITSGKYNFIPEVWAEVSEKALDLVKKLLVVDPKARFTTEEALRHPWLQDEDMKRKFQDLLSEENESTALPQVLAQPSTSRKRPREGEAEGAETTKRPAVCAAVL

CN1CCN(CCO/N=C2/C(=C3/C(=O)Nc4ccccc43)Nc3ccccc32)CC1
inhibition [1]: inactive | inhibition [2]: Active | growth inhibition (GI) (OVCAR-4): Active | growth inhibition (GI) (U-251): Active | growth inhibition (GI) (A498): Active | growth inhibition (GI) (MOLT-4): Active | inhibition [3]: inactive | growth inhibition (GI) (SK-MEL-28): Active | growth inhibition (GI) (RPMI-8226): Active | Activity [4]: 30% | inhibition [5]: Dose-dependent effect
